Assay results from ChEMBL document CHEMBL4376814, “Novel cyclin-dependent kinase 9 (CDK9) inhibitor with suppression of cancer stemness activity against non-small-cell lung cancer” (Eur J Med Chem, 2019).
Active and inactive are the calls of the source. The calls are words filed in the database; no cut-off is given here.

Assays:
[1] = test system: A549; assay: Antiproliferative activity against human A549 cells assessed as inhibition of cell viability at 10 uM after 72 hrs by CCK-8 assay relative to control; format: functional; settings: A549, 72 h
Procedure, shortened: (§1)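 Single-concentration viability screen using CCK-8. Cells were seeded at 3000/well and treated for 72 h. A450 read after 1-4 h with reagent. Percent inhibition calculated against untreated control and blank wells as (Ac−As)/(Ac−Ab)×100%.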

[2] = target: T1, CDK9/cyclin T1 (Homo sapiens) (UniProt O60563+P50750); assay: Inhibition of recombinant full-length human CDK9/cyclinT1 at 500 nM using KTFCGTPEYLAPEVRREPRILSEEEQEMFRDFDYIADWC peptide as substrate measured after 40 mins in presence of [gamma33P]ATP by scintillation counting method relative to control; format: protein-complex assay
Procedure, shortened: (§2)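 Percent inhibition of kinase activity at a single compound concentration, measured by the outsourced Eurofins KinaseProfiler panel. Values are the mean of two independent experiments.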

[3] = target: T2, CDK4/Cyclin D3 (Homo sapiens) (UniProt P11802+P30281); assay: Inhibition of recombinant full-length human CDK4/cyclinD3 at 500 nM using Rb fragment as substrate measured after 40 mins in presence of [gamma33P]ATP by scintillation counting method relative to control; format: protein-complex assay; procedure, shortened: as §2
[4] = test system: HepG2; assay: Antiproliferative activity against human HepG2 cells assessed as inhibition of cell viability at 500 nM after 72 hrs by CCK-8 assay relative to control; format: functional; settings: HepG2, 72 h; procedure, shortened: as §1
[5] = test system: A549; assay: Antiproliferative activity against human A549 cells assessed as inhibition of cell viability at 1 uM after 72 hrs by CCK-8 assay relative to control; format: functional; settings: A549, 72 h; procedure, shortened: as §1
[6] = target: T1, CDK9/cyclin T1 (Homo sapiens); assay: Inhibition of recombinant full-length human CDK9/cyclinT1 at 1 uM using KTFCGTPEYLAPEVRREPRILSEEEQEMFRDFDYIADWC peptide as substrate measured after 40 mins in presence of [gamma33P]ATP by scintillation counting method relative to control; format: protein-complex assay; procedure, shortened: as §2
[7] = test system: SiHa; assay: Antiproliferative activity against human SiHa cells assessed as inhibition of cell viability at 500 nM after 72 hrs by CCK-8 assay relative to control; format: functional; procedure, shortened: as §1
[8] = test system: SiHa; assay: Antiproliferative activity against human SiHa cells assessed as inhibition of cell viability at 10 uM after 72 hrs by CCK-8 assay relative to control; format: functional; procedure, shortened: as §1
[9] = target: T3, CDK6/cyclin D3 (Homo sapiens) (UniProt P30281+Q00534); assay: Inhibition of recombinant full-length human CDK6/cyclinD3 at 500 nM using histone H1 as substrate measured after 40 mins in presence of [gamma33P]ATP by scintillation counting method relative to control; format: protein-complex assay; procedure, shortened: as §2
[10] = test system: HepG2; assay: Antiproliferative activity against human HepG2 cells assessed as inhibition of cell viability at 10 uM after 72 hrs by CCK-8 assay relative to control; format: functional; settings: HepG2, 72 h; procedure, shortened: as §1
[11] = test system: MCF7; assay: Antiproliferative activity against human MCF7 cells assessed as inhibition of cell viability at 500 nM after 72 hrs by CCK-8 assay relative to control; format: functional; settings: MCF7, 72 h; procedure, shortened: as §1
[12] = test system: NCI-H1299; assay: Antiproliferative activity against human H1299 cells assessed as inhibition of cell viability at 1 uM after 72 hrs by CCK-8 assay relative to control; format: functional; settings: NCI-H1299, 72 h; procedure, shortened: as §1
[13] = target: T2, CDK4/Cyclin D3 (Homo sapiens); assay: Inhibition of recombinant full-length human CDK4/cyclinD3 at 1 uM using Rb fragment as substrate measured after 40 mins in presence of [gamma33P]ATP by scintillation counting method relative to control; format: protein-complex assay; procedure, shortened: as §2
[14] = target: CDK9/cyclin T1 (Homo sapiens, UniProt P50750); assay: Inhibition of recombinant full-length human CDK9/cyclinT1 using KTFCGTPEYLAPEVRREPRILSEEEQEMFRDFDYIADWC peptide as substrate measured after 40 mins in presence of [gamma33P]ATP by scintillation counting method; format: protein-complex assay
Procedure, shortened: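 IC50 against CDK9/cyclin T1, determined by the outsourced Eurofins KinaseProfiler service. Values are the mean of two independent experiments.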

[15] = target: T3, CDK6/cyclin D3 (Homo sapiens); assay: Inhibition of recombinant full-length human CDK6/cyclinD3 at 1 uM using histone H1 as substrate measured after 40 mins in presence of [gamma33P]ATP by scintillation counting method relative to control; format: protein-complex assay; procedure, shortened: as §2
[16] = test system: NCI-H1299; assay: Antiproliferative activity against human H1299 cells assessed as inhibition of cell viability at 10 uM after 72 hrs by CCK-8 assay relative to control; format: functional; settings: NCI-H1299, 72 h; procedure, shortened: as §1
[17] = test system: MCF7; assay: Antiproliferative activity against human MCF7 cells assessed as inhibition of cell viability at 10 uM after 72 hrs by CCK-8 assay relative to control; format: functional; settings: MCF7, 72 h; procedure, shortened: as §1
[18] = test system: A549; assay: Antiproliferative activity against human A549 cells assessed as inhibition of cell viability after 72 hrs by CCK-8 assay; format: functional, cell-based; settings: A549, 72 h
Procedure, shortened: (§3)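 Cells kept at 37 °C, 5% CO2 in DMEM or RPMI-1640 with 10% FBS and 1% penicillin/streptomycin, then seeded at 3000 cells/well (adherent) or 10,000 cells/well (suspension). Exposed to a range of concentrations for 72 h. CCK-8 added for 1-4 h before reading A450. […] Three independent experiments.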

[19] = test system: MCF7; assay: Antiproliferative activity against human MCF7 cells assessed as inhibition of cell viability after 72 hrs by CCK-8 assay; format: functional, cell-based; settings: MCF7, 72 h; procedure, shortened: as §3
[20] = test system: A549; assay: Induction of apoptosis in human A549 cells assessed as late apoptotic cells at 1 uM after 48 hrs by AnnexinV-FITC/PI staining-based flow cytometric analysis (reference value: 7.66%); format: functional
[21] = test system: NCI-H1299; assay: Induction of apoptosis in human H1299 cells assessed as necrotic cells at 1 uM after 48 hrs by AnnexinV-FITC/PI staining-based flow cytometric analysis (reference value: 0.9%); format: functional
[22] = test system: PC-9; assay: Antiproliferative activity against human PC9 cells assessed as inhibition of cell viability after 72 hrs by CCK-8 assay; format: functional, cell-based; settings: PC-9, 72 h; procedure, shortened: as §3
[23] = test system: HeLa; assay: Antiproliferative activity against human HeLa cells assessed as inhibition of cell viability after 72 hrs by CCK-8 assay; format: functional, cell-based; procedure, shortened: as §3
[24] = test system: A549; settings: Homo sapiens, 1 uM
[25] = test system: NCI-H1975; assay: Antiproliferative activity against human NCI-H1975 cells assessed as inhibition of cell viability after 72 hrs by CCK-8 assay; format: functional, cell-based; settings: NCI-H1975, 72 h; procedure, shortened: as §3
[26] = test system: HepG2; assay: Antiproliferative activity against human HepG2 cells assessed as inhibition of cell viability after 72 hrs by CCK-8 assay; format: functional, cell-based; settings: HepG2, 72 h; procedure, shortened: as §3
[27] = test system: NCI-H1299; assay: Induction of apoptosis in human H1299 cells assessed as viable cells at 1 uM after 48 hrs by AnnexinV-FITC/PI staining-based flow cytometric analysis (reference value: 97.1%); format: functional; settings: NCI-H1299, 48 h, read-out: Activity
[28] = test system: NCI-H1299; assay: Antiproliferative activity against human H1299 cells assessed as inhibition of cell viability after 72 hrs by CCK-8 assay; format: functional, cell-based; settings: NCI-H1299, 72 h; procedure, shortened: as §3
[29] = test system: U-937; assay: Antiproliferative activity against human U937 cells assessed as inhibition of cell viability after 72 hrs by CCK-8 assay; format: functional, cell-based; settings: U-937, 72 h; procedure, shortened: as §3
[30] = test system: NCI-H1299; assay: Induction of apoptosis in human H1299 cells assessed as late apoptotic cells at 1 uM after 48 hrs by AnnexinV-FITC/PI staining-based flow cytometric analysis (reference value: 1.77%); format: functional
[31] = test system: CCRF-CEM; assay: Antiproliferative activity against human CCRF-CEM cells assessed as inhibition of cell viability after 72 hrs by CCK-8 assay; format: functional, cell-based; procedure, shortened: as §3
[32] = test system: Hep 3B2; assay: Antiproliferative activity against human Hep3B cells assessed as inhibition of cell viability after 72 hrs by CCK-8 assay; format: functional, cell-based; procedure, shortened: as §3
[33] = test system: NCI-H1299; assay: Inhibition of colony formation in human H1299 cells at 1 uM after 12 days by crystal violet staining based assay; format: functional, cell-based
Procedure, shortened: (§4)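 Cells were treated with the compound, washed, trypsinized and reseeded at 300 cells per well in 6-well plates. Colonies grew 10–14 days (12 days per legend). They were then fixed in methanol for 30 min, stained overnight with 0.5% crystal violet, washed and imaged.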

[34] = test system: HCC827; assay: Antiproliferative activity against human HCC827 cells assessed as inhibition of cell viability after 72 hrs by CCK-8 assay; format: functional, cell-based; settings: HCC827, 72 h; procedure, shortened: as §3
[35] = test system: A549; assay: Induction of apoptosis in human A549 cells assessed as viable cells at 1 uM after 48 hrs by AnnexinV-FITC/PI staining-based flow cytometric analysis (reference value: 88.8%); format: functional; settings: A549, 48 h, read-out: Activity
[36] = test system: NCI-H1299; assay: Induction of apoptosis in human H1299 cells assessed as early apoptotic cells at 1 uM after 48 hrs by AnnexinV-FITC/PI staining-based flow cytometric analysis (reference value: 0.248%); format: functional
[37] = test system: MDA-MB-231; assay: Antiproliferative activity against human MDA-MB-231 cells assessed as inhibition of cell viability after 72 hrs by CCK-8 assay; format: functional, cell-based; settings: MDA-MB-231, 72 h; procedure, shortened: as §3
[38] = test system: NCI-H1299; settings: Homo sapiens, 1 uM
[39] = test system: A549; assay: Induction of apoptosis in human A549 cells assessed as early apoptotic cells at 1 uM after 48 hrs by AnnexinV-FITC/PI staining-based flow cytometric analysis (reference value: 2.91%); format: functional
[40] = test system: Jurkat; assay: Antiproliferative activity against human Jurkat cells assessed as inhibition of cell viability after 72 hrs by CCK-8 assay; format: functional, cell-based; procedure, shortened: as §3
[41] = test system: A549; assay: Induction of apoptosis in human A549 cells assessed as necrotic cells at 1 uM after 48 hrs by AnnexinV-FITC/PI staining-based flow cytometric analysis (reference value: 0.664%); format: functional
[42] = test system: SiHa; assay: Antiproliferative activity against human SiHa cells assessed as inhibition of cell viability after 72 hrs by CCK-8 assay; format: functional, cell-based; procedure, shortened: as §3
[43] = test system: A549; assay: Inhibition of colony formation in human A549 cells at 1 uM after 12 days by crystal violet staining based assay; format: functional, cell-based; procedure, shortened: as §4

Sequence of CDK9/cyclin T1 (O60563 whole entry): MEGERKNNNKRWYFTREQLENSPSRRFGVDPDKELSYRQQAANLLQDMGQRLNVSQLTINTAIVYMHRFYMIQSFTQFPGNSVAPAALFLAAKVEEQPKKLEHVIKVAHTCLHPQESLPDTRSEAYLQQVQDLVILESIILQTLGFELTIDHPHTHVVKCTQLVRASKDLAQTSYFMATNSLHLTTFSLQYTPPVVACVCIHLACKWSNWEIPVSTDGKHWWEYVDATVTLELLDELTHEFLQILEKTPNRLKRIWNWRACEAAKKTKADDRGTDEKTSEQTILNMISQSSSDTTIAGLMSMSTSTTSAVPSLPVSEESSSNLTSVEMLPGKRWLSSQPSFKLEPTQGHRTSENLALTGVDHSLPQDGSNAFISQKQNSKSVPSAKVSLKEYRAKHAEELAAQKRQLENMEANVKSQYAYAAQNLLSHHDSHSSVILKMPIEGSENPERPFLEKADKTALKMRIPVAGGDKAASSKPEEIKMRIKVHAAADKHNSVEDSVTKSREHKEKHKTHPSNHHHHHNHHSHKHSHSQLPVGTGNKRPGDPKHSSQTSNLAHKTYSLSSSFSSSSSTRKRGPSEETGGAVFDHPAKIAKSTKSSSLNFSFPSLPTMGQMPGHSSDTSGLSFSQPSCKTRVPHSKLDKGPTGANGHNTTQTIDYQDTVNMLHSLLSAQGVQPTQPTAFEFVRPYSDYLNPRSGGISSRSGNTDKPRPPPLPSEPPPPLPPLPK
Sequence of CDK9/cyclin T1 (P50750 whole entry): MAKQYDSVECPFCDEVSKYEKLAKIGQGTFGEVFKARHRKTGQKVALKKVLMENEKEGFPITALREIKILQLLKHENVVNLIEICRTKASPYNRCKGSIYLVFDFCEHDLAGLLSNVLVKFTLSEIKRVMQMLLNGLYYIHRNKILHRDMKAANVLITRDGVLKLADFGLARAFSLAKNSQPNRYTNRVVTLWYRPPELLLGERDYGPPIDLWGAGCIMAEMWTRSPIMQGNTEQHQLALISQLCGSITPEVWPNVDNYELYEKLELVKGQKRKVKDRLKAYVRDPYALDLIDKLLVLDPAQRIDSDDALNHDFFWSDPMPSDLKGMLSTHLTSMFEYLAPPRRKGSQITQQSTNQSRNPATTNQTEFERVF

CN(C)C(=O)c1cc2cnc(Nc3ccc(C(=O)NCCCCCCCN=C=S)cc3)nc2n1C1CCCC1
inhibition at 10 µM [1]: 101%
inhibition [2]: 99%
inhibition [3]: 74%
inhibition at 0.5 µM [4]: 68%
inhibition at 1 µM [5]: 73.7%
inhibition [6]: 97%
inhibition at 0.5 µM [7]: 90%
inhibition at 10 µM [8]: 95%
inhibition [9]: 56%
inhibition at 10 µM [10]: 89%
inhibition at 0.5 µM [11]: 85%
inhibition at 1 µM [12]: 75.7%
inhibition [13]: 83%
IC50 [14]: 0.012 µM
inhibition [15]: 85%
inhibition at 10 µM [16]: 107%
inhibition at 10 µM [17]: 99%

C[S+]([O-])CCCCN=C=S (stereo not drawn) [SULFORAPHANE]
IC50 [18]: > 10 µM
IC50 [19]: > 10 µM
Activity [20]: 11.4%
Activity [21]: 0.768%
IC50 [22]: 6.31 µM
IC50 [23]: > 10 µM
inhibition [24]: inactive
IC50 [25]: > 10 µM
IC50 [26]: 8.36 µM
viability at 1 µM [27]: 96.9%
IC50 [28]: 7.65 µM
IC50 [29]: > 10 µM
Activity [30]: 2.07%
IC50 [31]: > 10 µM
IC50 [32]: > 10 µM
inhibition [33]: Active
IC50 [34]: > 10 µM
viability at 1 µM [35]: 78.8%
Activity [36]: 0.301%
IC50 [37]: > 10 µM
inhibition [38]: inactive
Activity [39]: 2.09%
IC50 [40]: > 10 µM
Activity [41]: 7.76%
IC50 [42]: 9.95 µM
inhibition [43]: Active
